Experiment [1] concerns the target UDP-N-acetylglucosamine 1-carboxyvinyltransferase (Escherichia coli (strain K12), UniProt P0A749). The experiment is described as follows: Inhibitory concentration against MurA enzyme in Escherichia coli. In outline:
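Enzyme preincubated with inhibitor 10 min at 37 °C before substrates were added. Reaction ran 30 min at 37 °C and was stopped with malachite green reagent (0.03% malachite green, 1.4% ammonium molybdate, 1.3 N HCl) for phosphate read-out.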

Experiment [2] has as its target T1, UDP-N-acetylenolpyruvoylglucosamine reductase (Escherichia coli (strain K12), UniProt P08373).
T1 sequence (P08373 whole entry): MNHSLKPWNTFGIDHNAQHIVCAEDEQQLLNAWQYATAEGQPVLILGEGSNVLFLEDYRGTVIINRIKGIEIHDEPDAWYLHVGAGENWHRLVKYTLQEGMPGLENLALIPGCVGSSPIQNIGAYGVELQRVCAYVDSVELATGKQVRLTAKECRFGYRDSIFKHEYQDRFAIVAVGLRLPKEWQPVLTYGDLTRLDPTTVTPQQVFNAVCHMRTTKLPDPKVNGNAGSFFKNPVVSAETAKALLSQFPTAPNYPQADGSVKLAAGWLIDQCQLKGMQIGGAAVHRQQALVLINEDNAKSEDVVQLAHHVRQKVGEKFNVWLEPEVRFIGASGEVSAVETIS
The experiment is described as follows: Inhibitory concentration against MurB enzyme in Escherichia coli. In outline: (§1)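 Enzyme (20 nM) preincubated 20 min with inhibitor, then substrates added to final 50 µM EP-UNAG and 100 µM NADPH. Activity followed spectrophotometrically. At least six inhibitor concentrations between 1.5 and 50 µM per compound. IC50 from sigmoid Hill curve fit (0–100).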

In experiment [3] the target is T2, UDP-N-acetylenolpyruvoylglucosamine reductase (Staphylococcus aureus, UniProt P61431).
T2 sequence (P61431 whole entry): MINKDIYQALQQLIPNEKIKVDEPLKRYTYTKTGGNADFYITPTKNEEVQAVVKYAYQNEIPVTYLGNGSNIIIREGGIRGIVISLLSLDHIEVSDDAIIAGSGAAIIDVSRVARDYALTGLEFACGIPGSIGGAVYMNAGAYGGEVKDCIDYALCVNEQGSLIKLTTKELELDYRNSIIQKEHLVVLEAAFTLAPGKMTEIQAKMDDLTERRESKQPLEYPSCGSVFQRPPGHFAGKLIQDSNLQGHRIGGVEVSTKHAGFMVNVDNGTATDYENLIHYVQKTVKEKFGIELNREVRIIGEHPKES
The experiment is described as follows: Inhibitory concentration against MurB enzyme in Staphylococcus aureus. Summed up:
as §1

pIC50: −log10 of the molar value.

UDP-N-acetylglucosamine 1-carboxyvinyltransferase, sequence (P0A749 whole entry): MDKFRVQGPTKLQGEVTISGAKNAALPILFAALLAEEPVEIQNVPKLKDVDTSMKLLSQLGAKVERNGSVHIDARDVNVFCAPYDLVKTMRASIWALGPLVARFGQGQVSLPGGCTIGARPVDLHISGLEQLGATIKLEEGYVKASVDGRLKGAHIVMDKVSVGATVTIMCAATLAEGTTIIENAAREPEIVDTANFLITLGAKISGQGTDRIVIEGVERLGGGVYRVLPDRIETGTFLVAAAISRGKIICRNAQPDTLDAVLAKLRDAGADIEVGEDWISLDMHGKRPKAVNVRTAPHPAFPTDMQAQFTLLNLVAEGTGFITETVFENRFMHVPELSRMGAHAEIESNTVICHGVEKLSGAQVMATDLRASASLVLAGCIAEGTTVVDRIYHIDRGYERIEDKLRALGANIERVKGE

For `CCN(CC)CCc1c(O)n(-c2ccc(Cl)cc2)n(-c2ccc(Cl)cc2)c1=O` [1,2-Bis-(4-chloro-phenyl)-4-(2-diethylamino-ethyl)-pyrazolidine-3,5-dione], the negative logarithm of the IC50 (pIC50) in experiment [1] and in experiment [2] was below 4.30 each time.
For `CCC(CC)Cc1c(O)n(-c2ccc(Cl)cc2)n(-c2ccc(Cl)cc2)c1=O` [1,2-Bis-(4-chloro-phenyl)-4-(2-ethyl-butyl)-pyrazolidine-3,5-dione], the values for the pIC50 in experiment [1] and in experiment [2] were below 4.30 and 4.30, respectively.
As to `COc1cccc(Cc2c(O)n(-c3ccc(Cl)cc3)n(-c3ccc(Cl)cc3)c2=O)c1` [1,2-Bis-(4-chloro-phenyl)-4-(3-methoxy-benzyl)-pyrazolidine-3,5-dione], the pIC50 (in general, the IC50 on a negative log10 scale, so that one unit is a factor of ten) was below 4.30 in experiment [1] and 4.30 in experiment [2].
As to `O=c1c(Cc2ccccc2Cl)c(O)n(-c2ccc(Cl)cc2)n1-c1ccc(Cl)cc1` [4-(2-Chloro-benzyl)-1,2-bis-(4-chloro-phenyl)-pyrazolidine-3,5-dione], the negative-log IC50 (pIC50) in experiment [3], in experiment [1] and in experiment [2] was below 4.30 throughout.
`O=c1c(Cc2ccccc2)c(O)n(-c2ccc(Cl)cc2)n1-c1ccc(Cl)cc1` [4-Benzyl-1,2-bis-(4-chloro-phenyl)-pyrazolidine-3,5-dione]: the negative-log IC50 (pIC50) in experiment [1] and in experiment [2] was below 4.30 throughout.
On to `CCN(CCc1c(O)n(-c2ccc(Cl)cc2)n(-c2ccc(Cl)cc2)c1=O)Cc1ccccc1` [4-[2-(Benzyl-ethyl-amino)-ethyl]-1,2-bis-(4-chloro-phenyl)-pyrazolidine-3,5-dione], for which the pIC50 in experiment [3], in experiment [1] and in experiment [2] was below 4.30 in each case.

Values taken from BindingDB's records for doi:10.1016/j.bmcl.2005.03.058 (Wyeth Research, 2005).
